This note sets out measurements from ChEMBL document CHEMBL1138398, “Design and synthesis of novel bis(L-amino acid) ester prodrugs of 9-[2-(phosphonomethoxy)ethyl]adenine (PMEA) with improved anti-HBV activity” (Bioorg Med Chem Lett, 2007).

For series [1], the system named is Hepatitis B virus. Description: Antiviral activity against HBV assessed as inhibition of cytoplasmic HBV-DNA synthesis. Type of series: functional, organism-based. The procedure, abridged:
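Run in HepG2 2.2.15 cells; EC50 taken as the concentration giving 50% inhibition of cytoplasmic HBV-DNA synthesis.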

Series [2] relates to HepG2. Kind of series: Cytotoxicity against HepG2 2.2.15 cells. The conditions noted are these: Homo sapiens. Type of series: functional. The procedure, abridged:
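HepG2 2.2.15 cells exposed to compound; CC50 defined as the concentration causing 50% extinction of the cells.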

Series [3] can be described thus: Selectivity index, ratio of CC50 for HepG2 2.2.15 cells to EC50 for HBV. Type of series: functional. The procedure, abridged:
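In HepG2 2.2.15 cells: SI calculated as CC50 (50% extinction of the cells) divided by EC50 (50% inhibition of cytoplasmic HBV-DNA synthesis).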

The nature of series [4]: Metabolic stability assessed as half life in human plasma. Type of series: ADME, cell-free.

With `Cl.Nc1ccn([C@@H]2CS[C@H](CO)O2)c(=O)n1`, the EC50 in series [1] stood at 0.0807 µM. It took 230 µM to reach half-maximal cytotoxicity in series [2] (CC50). In addition, the “Ratio CC50/EC50” value in series [3] worked out at 2850.
For `CC(C)C[C@H](N)C(=O)OCOP(=O)(COCCn1cnc2c(N)ncnc21)OCOC(=O)[C@@H](N)CC(C)C.Cl`, in that order: 0.341 µM, 8560 µM and 25111.
For `CC(C)[C@H](N)C(=O)OCOP(=O)(COCCn1cnc2c(N)ncnc21)OCOC(=O)[C@@H](N)C(C)C.Cl`, in that order: 0.304 µM, 3380 µM and 11094.
On to `CC(C)[C@H](N)C(=O)OCCOP(=O)(COCCn1cnc2c(N)ncnc21)OCCOC(=O)[C@@H](N)C(C)C.Cl`, for which the EC50 in series [1] amounted to 1.31 µM. In series [2], this molecule returned a CC50 of 2590 µM. Moreover, in series [3], the “Ratio CC50/EC50” value came to 1974. Further, the half-life in series [4] was determined as 2 h.
Take `CC(C)[C@H](N)C(=O)SCCOP(=O)(COCCn1cnc2c(N)ncnc21)OCCSC(=O)[C@@H](N)C(C)C.Cl`: in series [1], the EC50 worked out at 0.752 µM. Moreover, in series [3], the “Ratio CC50/EC50” value stood at 38167.
Consider `CC(C)C[C@H](N)C(=O)SCCOP(=O)(COCCn1cnc2c(N)ncnc21)OCCSC(=O)[C@@H](N)CC(C)C.Cl`, for which the EC50 in series [1] came to 0.211 µM. The same molecule came in with a CC50 in series [2] of 3410 µM. In series [3], the “Ratio CC50/EC50” value came out at 16129.
Regarding `Cl.Nc1ncnc2c1ncn2CCOCP(=O)(OCOC(=O)[C@@H](N)Cc1ccccc1)OCOC(=O)[C@@H](N)Cc1ccccc1`, the EC50 in series [1] was determined as 0.659 µM. Besides, in series [3], the “Ratio CC50/EC50” value worked out at 23312.
On to `C[C@H](N)C(=O)SCCOP(=O)(COCCn1cnc2c(N)ncnc21)OCCSC(=O)[C@H](C)N.Cl`, for which, in series [1], the EC50 came to 1.56 µM. In addition, in series [2], the midpoint of cytotoxicity, the CC50, lay at 2420 µM. Further, the “Ratio CC50/EC50” value in series [3] was 1548.
Turning to `C[C@H](N)C(=O)OCCOP(=O)(COCCn1cnc2c(N)ncnc21)OCCOC(=O)[C@H](C)N.Cl`, the EC50 in series [1] was determined as 12.5 µM. This molecule also displayed a CC50 in series [2] of 1840 µM. Also, the “Ratio CC50/EC50” value in series [3] is 146.
Take `CC(C)C[C@H](N)C(=O)OCCOP(=O)(COCCn1cnc2c(N)ncnc21)OCCOC(=O)[C@@H](N)CC(C)C.Cl`: the EC50 in series [1] is 0.0952 µM. In series [2], this molecule gave a CC50 of 6640 µM. Also, in series [3], the “Ratio CC50/EC50” value is reported as 69523. For the same molecule, the half-life in series [4] came to 4.5 h.
For `Cl.Nc1ncnc2c1ncn2CCOCP(=O)(OCCOC(=O)[C@@H](N)Cc1ccccc1)OCCOC(=O)[C@@H](N)Cc1ccccc1`, in that order: 0.311 µM, 2590 µM, 8354 and 0.25 h.
Take `Cl.NCC(=O)SCCOP(=O)(COCCn1cnc2c(N)ncnc21)OCCSC(=O)CN`: the EC50 in series [1] amounted to 10.2 µM. Besides, the CC50 in series [2] was determined as 259 µM. In addition, the “Ratio CC50/EC50” value in series [3] is 25.
With `CC(C)(C)C(=O)OCOP(=O)(COCCn1cnc2c(N)ncnc21)OCOC(=O)C(C)(C)C.Cl`, the EC50 in series [1] is 0.517 µM. Moreover, the midpoint of cytotoxicity in series [2], the CC50, lay at 540 µM. In addition, the “Ratio CC50/EC50” value in series [3] amounted to 1044. Further, the half-life in series [4] stood at 0.75 h.
Take `Cl.Nc1ncnc2c1ncn2CCOCP(=O)(OCCSC(=O)[C@@H](N)Cc1ccccc1)OCCSC(=O)[C@@H](N)Cc1ccccc1`: the EC50 in series [1] worked out at 0.208 µM. Moreover, in series [3], the “Ratio CC50/EC50” value is 52727.

One may read the EC50 as the concentration that produces a half-maximal response. In general, CC50 refers to the concentration at which the toxic effect on the cells reaches its halfway point. A lower CC50 goes with greater toxicity to the cells. The half-life is the time in which the quantity being followed falls by half.
